Measured values collected from several papers.
Protocols differ between the studies behind these lines.
Target: Serine/threonine-protein kinase haspin (HASPIN, Homo sapiens, UniProt Q8TF76)
One construct used (Q8TF76 1-798): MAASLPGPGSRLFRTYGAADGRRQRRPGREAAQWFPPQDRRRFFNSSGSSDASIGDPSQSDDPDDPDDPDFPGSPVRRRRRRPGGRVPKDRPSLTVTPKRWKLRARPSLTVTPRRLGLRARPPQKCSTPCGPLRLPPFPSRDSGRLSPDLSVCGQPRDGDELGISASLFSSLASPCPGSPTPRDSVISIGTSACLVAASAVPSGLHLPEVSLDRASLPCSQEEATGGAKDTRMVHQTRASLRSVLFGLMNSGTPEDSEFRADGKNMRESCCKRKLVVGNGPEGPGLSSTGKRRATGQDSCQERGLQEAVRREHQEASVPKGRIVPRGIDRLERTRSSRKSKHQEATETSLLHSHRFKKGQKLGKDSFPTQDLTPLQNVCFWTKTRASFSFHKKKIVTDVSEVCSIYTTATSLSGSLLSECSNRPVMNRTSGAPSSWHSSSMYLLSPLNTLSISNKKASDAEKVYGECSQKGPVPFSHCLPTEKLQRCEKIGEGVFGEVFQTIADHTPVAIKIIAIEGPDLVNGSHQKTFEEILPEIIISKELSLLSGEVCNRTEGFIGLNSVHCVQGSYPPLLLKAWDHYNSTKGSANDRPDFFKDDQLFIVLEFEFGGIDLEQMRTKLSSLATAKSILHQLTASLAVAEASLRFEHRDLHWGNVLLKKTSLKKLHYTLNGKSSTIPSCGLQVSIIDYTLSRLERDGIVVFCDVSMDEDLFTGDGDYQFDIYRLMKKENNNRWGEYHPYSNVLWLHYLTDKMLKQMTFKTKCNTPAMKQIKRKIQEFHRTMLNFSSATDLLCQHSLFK

| Compound | assay | conditions | quantity | value |
| --- | --- | --- | --- | --- |
| N#Cc1ccc(Nc2ccc3[nH]c(=O)[nH]c3c2)c(Cl)c1 | cell-free assay, competition with immobilised ligand | 1 µM | remaining binding | 100% |
| Cn1cnc(Br)c1C1=CN(c2ncnc3[nH]cnc23)CCS1 | enzyme activity, inhibitor, radiometric | 50 nM | inhibition | 32.9% |
| O=c1c2ccccc2[nH]c(=S)n1CCN1CCC(=C(c2ccc(F)cc2)c2ccc(F)cc2)CC1 | enzyme activity, inhibitor | 0.5 µM | remaining activity | 95.4% |
| CC(C)(C)c1nc(-c2cccc(NS(=O)(=O)c3c(F)cccc3F)c2F)c(-c2ccnc(N)n2)s1 | enzyme activity, inhibitor, radiometric | 1 µM | remaining activity | 147% |
| COc1cc2nccc(Oc3ccc(NC(=S)NC(=O)c4ccccc4C)cc3)c2cc1OC | enzyme activity, inhibitor | 0.5 µM | remaining activity | 95.9% |
| Cn1cncc1C1=CN(c2ncnc3[nH]cnc23)CCS1 | enzyme activity, inhibitor, radiometric | 50 nM | inhibition | 25.6% |
| Cc1ccc(C(=O)Nc2ccc(CN3CCN(C)CC3)c(C(F)(F)F)c2)cc1C#Cc1cnc2cccnn12 | enzyme activity | 23.5 nM | remaining activity | 86% |
| O=C1NC(=O)c2cc(Nc3ccc(F)cc3)c(Nc3ccc(F)cc3)cc21 | cell-free assay | 0.5 µM | remaining signal | 95.1% |
| O=C(Nc1cnn(-c2csc(C(=O)NC3COC3)c2)c1)Nc1c(F)cccc1Cl | enzyme activity, inhibitor | 5 µM | remaining activity | 111% |
| CCN(CC)c1ccc(C2=NNC(=O)CC2C)cc1[N+](=O)[O-] (centres unmarked) | enzyme activity, inhibitor | 10 µM | remaining activity | 106% |
| O=C(Nc1cnn(-c2csc(C(=O)NC3COC3)c2)c1)Nc1ccccc1Cl | enzyme activity, inhibitor | 5 µM | remaining activity | 112% |
| CC(=O)Nc1c(C(C)=O)c(=O)n(C)c2nc(-c3ccc(Cl)cc3Cl)c(-c3ccc(Cl)cc3)cc12 | cell-free assay, competition with immobilised ligand | 1 µM | remaining binding | 100% |
| CCN(CC)CCNC(=O)c1c(C)[nH]c(/C=C2\C(=O)Nc3ccc(F)cc32)c1C | enzyme activity, inhibitor | 0.3 µM | inhibition | 32% |
| COc1cc(-c2cc(-c3ccc(N4CCNCC4)cc3)cnc2C)cc(OC)c1OC | enzyme activity, inhibitor | 0.1 µM | inhibition | 3% |
| CCCCN(CCCC)C(=O)CN1C[C@@H](c2cc(OC)c3c(c2)OCO3)[C@H](C(=O)O)[C@H]1CC(C)(C)CCC | cell-free assay, competition with immobilised ligand | 1 µM | remaining binding | 100% |
| Cc1ccc(Nc2nccc(N(C)c3ccc4c(C)n(C)nc4c3)n2)cc1S(N)(=O)=O | enzyme activity, inhibitor | 0.3 µM | inhibition | 0% |
| CN(C)C(=O)Cn1cc(-c2nc([C@@](C)(c3ccc(-c4cnc(N)nc4)cc3)C3CC3)no2)cn1 | cell-free assay, competition with immobilised ligand | 1 µM | remaining binding | 100% |
| O=c1cc(-c2cccc3c2Sc2ccccc2S3)oc(N2CCOCC2)c1 | enzyme activity, inhibitor | 0.5 µM | remaining activity | 106% |
| Cc1ccc(NC(=O)c2ccc(C)c(C(F)(F)F)c2)cc1C#Cc1nn(C2CCC(O)CC2)c2ncnc(N)c12 (centres unmarked) | cell-free assay | 10 µM | remaining signal | 93% |
| CNC(=O)c1cc(Oc2ccc(NC(=O)Nc3ccc(Cl)c(C(F)(F)F)c3)cc2)ccn1 | enzyme activity, inhibitor | 10 µM | inhibition | 10% |
| CC(=O)c1c(NS(C)(=O)=O)c2cc(-c3ccc(Cl)cc3)c(-c3ccc(Cl)cc3Cl)nc2n(C)c1=O | cell-free assay, competition with immobilised ligand | 1 µM | remaining binding | 92% |
| CN1CCN(C(=O)c2ccc3cc(CCNc4ccnc5ccc(C#N)cc45)ccc3c2)CC1 | cell-free assay, competition with immobilised ligand | 2 µM | inhibition | > 35% |
| CC1=C(C#N)C(c2ccc3c(c2)c(NC(=O)c2ccccc2C)nn3C)C(C#N)=C(C)N1 | cell-free assay, competition with immobilised ligand | 1 µM | remaining binding | 71% |
| CC(C)(O)[C@H]1CC[C@H](Nc2ccc3ncc(-c4cccc(C(F)(F)F)c4)n3n2)CC1 | enzyme activity, inhibitor | 1 µM | remaining activity | 15.4% |
| Cc1c(C(=O)O)cc(-c2ccc(C3CCNCC3)cc2)c2ccc(-c3ccc(C(F)(F)F)cc3)cc12 | cell-free assay, competition with immobilised ligand | 1 µM | remaining binding | 100% |
| Nc1ncnc2occ(-c3ccc(NC(=O)Nc4cc(C(F)(F)F)ccc4F)cc3)c12 | cell-free assay | 20 µM | remaining signal | 43% |
